≈ marks a conversion by molar mass, not a printed value. Calls of active or inactive are those of the source. The calls are words filed in the database; no cut-off is given here.

Experiment [1] deals with Candida tropicalis. The experiment in a line: Antifungal activity against Candida tropicalis 5008 infected in ICR mouse model assessed as reduction in fungal burden in kidney at 20 mg/kg, po administered once a day for 5 days. The experiment is classed as functional. The conditions noted are these: time 5 day. A digest of the protocol: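 ICR mice given cyclophosphamide 100 mg/kg ip 24 h before infection, then infected iv with 1 × 10⁵ CFU C. tropicalis 5008 on day 0. Treatment started 24 h post infection: oral dosing once daily for 5 consecutive days, with saline and fluconazole control groups. Mice euthanized day 6. Kidney homogenates plated on SDA at 35 °C for 48 h and colonies counted for fungal burden. ANOVA between groups.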

Experiment [2] relates to Candida tropicalis. Nature of the experiment: Antifungal activity against Candida tropicalis 5008 assessed as inhibition of fungal filamentation by measuring reduction in hyphae formation at 1 ug/ml incubated for 7 hrs by cell inverted imaging microscopic analysis. Type of experiment: functional, organism-based. The conditions noted are these: dose 1.0 µg/ml. The method in brief:
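C. tropicalis 5008 from exponential YEPD culture diluted in spider medium to 1 × 10⁵ CFU/mL. Compound added at several concentrations, with fluconazole as positive drug. Incubated 37 °C for 7 h, then morphology compared with the no-drug group by live-cell inverted microscopy.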

In experiment [3] the test system is Candida tropicalis. Nature of the experiment: Downregulation of CDR1 mRNA expression in Candida tropicalis 5008 at 4 ug/ml measured after 24 hrs by qRT-PCR analysis. Type of experiment: functional. The following applies: dose 4.0 µg/ml. The method in brief:
(§1)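 Exponential-phase C. tropicalis 5008 inoculated into 10 mL YPD with compound at several concentrations, DMSO as blank control. Incubated 35 °C for 24 h. Total RNA isolated on columns and reverse-transcribed. Real-time RT-PCR with ACT1 as internal control. Mean of 3 independent assays ± SD.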
For orientation: Quantitative PCR measures a nucleic acid by following its amplification.

Experiment [4] relates to Cryptococcus neoformans. The experiment in a line: Downregulation of CLR61 mRNA expression in Cryptococcus neoformans H99 at 2 ug/ml measured after 24 hrs by qRT-PCR analysis. Type of experiment: functional. The conditions noted are these: dose 2.0 µg/ml. A digest of the protocol: (§2)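 Exponentially growing C. neoformans H99 inoculated into 50 mL YPD with compound and incubated 35 °C for 24 h. Cells ground in liquid nitrogen before total RNA isolation, then reverse transcription and real-time RT-qPCR. Means ± SD of three independent assays.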

For experiment [5], the system named is Candida tropicalis. The experiment in a line: Antifungal activity against fluconazole-resistant Candida tropicalis 5008 assessed as inhibition of cell proliferation at 32 ug/ml measured for 48 hrs by time growth curve assay. The experiment is classed as functional, organism-based. The following applies: dose 32.0 µg/ml. A digest of the protocol:
(§3)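 Exponential-phase cells from YEPD resuspended in 3 mL fresh RPMI 1640 at 1 × 10⁵ cells/mL (C. tropicalis 5008) or 1 × 10⁶ cells/mL (C. neoformans H99). Compound at several concentrations; cultures shaken at 240 rpm, 30 °C. Growth read as OD₆₃₀ at 0, 6, 12, 24, 36 and 48 h. Done in triplicate.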

Experiment [6] relates to Cryptococcus neoformans. Nature of the experiment: Downregulation of CAP60 gene expression in Cryptococcus neoformans H99 at 2 ug/ml measured after 24 hrs by qRT-PCR analysis. The experiment is classed as functional. The conditions noted are these: dose 2.0 µg/ml. A digest of the protocol:
as §2

Experiment [7] deals with Cryptococcus neoformans. The experiment in a line: Downregulation of CAP59 gene expression in Cryptococcus neoformans H99 at 2 ug/ml measured after 24 hrs by qRT-PCR analysis. Type of experiment: functional. The following applies: dose 2.0 µg/ml. The method in brief:
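Exponential-phase C. neoformans H99 inoculated into 50 mL YPD with compound. Incubated 35 °C for 24 h, then cultures ground in liquid nitrogen for RNA isolation. Transcript levels of capsule-associated genes quantified by RT-qPCR. Three independent experiments, mean ± SD, t-test.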

Experiment [8] relates to Candida tropicalis. The experiment in a line: Inhibition of CYP51 in Candida tropicalis 5008 assessed as unknown sterol level at 4 ug/ml by GC-MS analysis (reference value: 6.48%). On the set-up: scale not given: the % may be the effect or the level left. The following applies: dose 4.0 µg/ml.
Experiment [9] has as its system Cryptococcus neoformans. Nature of the experiment: Inhibition of CYP51 in Cryptococcus neoformans H99 assessed as ergosterol level at 4 ug/ml by GC-MS analysis (reference value: 60.18%). Also on record: scale not given: the % may be the effect or the level left. The conditions noted are these: dose 4.0 µg/ml.
The subject of experiment [10] is Cryptococcus neoformans. The experiment in a line: Inhibition of biofilm formation in Cryptococcus neoformans H99 at 64 ug/ml incubated for 24 hrs by XTT reduction assay. Type of experiment: functional. A digest of the protocol:
(§4)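 C. tropicalis 5008 or C. neoformans H99 from exponential YEPD culture diluted in RPMI 1640 to 1 × 10⁶ CFU/mL. Adhesion at 37 °C for 1.5 h. Results given as percent inhibition versus untreated wells. Three independent experiments, mean ± SD, t-test.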
Background: Tetrazolium dyes change colour on reduction, which living cells bring about.

The test system of experiment [11] is Cryptococcus neoformans. Nature of the experiment: Antifungal activity against fluconazole-sensitive Cryptococcus neoformans H99 assessed as inhibition of cell proliferation at 2 to 8 ug/ml measured for 48 hrs by time growth curve assay. The conditions noted are these: dose 2-8 µg/ml. Type of experiment: functional, organism-based. A digest of the protocol:
as §3

Experiment [12] concerns Candida tropicalis. Nature of the experiment: Inhibition of biofilm formation in Candida tropicalis 5008 at 64 ug/ml incubated for 24 hrs by XTT reduction assay. The experiment is classed as functional. The method in brief: as §4
A further experiment has as its system Candida albicans. Nature of the experiment: microbe, parasite or virus in culture. The experiment is classed as functional. The following applies: 0304103.
The subject of experiment [13] is Candida tropicalis. The experiment in a line: Downregulation of MDR1 mRNA expression in Candida tropicalis 5008 at 4 ug/ml measured after 24 hrs by qRT-PCR analysis. Type of experiment: functional. The following applies: dose 4.0 µg/ml. A digest of the protocol:
as §1

A further experiment deals with HUVEC. The experiment in a line: Cytotoxicity against human HUVEC assessed as reduction in cell viability. Type of experiment: cell-based.

As a reminder, the inhibition is the relative decrease from the control value, in per cent. The term IC50 denotes the concentration that inhibits the measured activity by half. As to `O=C(CCCCCCCOc1ccc(CN2CCN(CC(O)(Cn3cncn3)c3ccc(F)cc3F)CC2)cc1)NO` (stereo not given), in the experiment with Candida tropicalis [1], the “log(activity)” value is reported as 0.7. Also, the result with Candida tropicalis [2], in the experiment with Candida tropicalis [5] and in the experiment on Cryptococcus neoformans [11] was Active. Further, the inhibition result in the experiment with Candida tropicalis [3], with Cryptococcus neoformans [4], in the experiment on Cryptococcus neoformans [6] and in the experiment on Candida tropicalis [13] was “Active” in each case. In the experiment on Cryptococcus neoformans [7], the inhibition result is “inactive”. Besides, the Activity in the experiment on Candida tropicalis [8] is 1.31%; in the experiment with Cryptococcus neoformans [9], 19.1%. Moreover, the inhibition at 64 µg/mL came to 70% in the experiment with Cryptococcus neoformans [10] and 100% in the experiment on Candida tropicalis [12]. This compound also gave an MIC80 against Candida albicans of 8 µg/mL (≈ 13.6 µM). For the same compound, the IC50 in the experiment with HUVEC turned out to be 5.9 µg/mL (≈ 10.1 µM).

These data come from ChEMBL document CHEMBL4842325, “Lanosterol 14α-demethylase (CYP51)/histone deacetylase (HDAC) dual inhibitors for treatment of Candida tropicalis and Cryptococcus neoformans infections” (Eur J Med Chem, 2021).
